# Hck Nef HTS = human Hck-Nef kinase inhibition; inhibition, % at 20 µM; Recombinant Hck-YEEI plus Nef, Z-Lyte FRET kinase assay; P08631; 0.68% of 220,000 active; AID 463187;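 active = Hck-Nef kinase inhibition above about 50%, limit read from the data; inactive = inhibition below that limit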;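 note: 0% = DMSO with Hck plus Nef and 100% = Hck alone without Nef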
# Biofilm kill mix = mixtures killing C. albicans biofilm | C. albicans biofilm persisters + clotrimazole, fluorescence viability; primary screen in compound mixtures of four per well | inhibition, % at 7.6 µM | 0.02% of 120,000 active | AID 1242;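 active = inhibition above 30.3% in the primary screen of four-compound pools, then above 30% when the compound was retested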;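 note: compounds exposed to preformed 24 h biofilms for 48 h; 0% = untreated biofilm control and 100% = clotrimazole plus chlorhexidine kill blank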
#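 Test system: C. albicans CAF4-2 wild-type biofilms; buffer or medium: RPMI/MOPS medium, pH 7.0; schedule: 24 h biofilm formation, then 48 h compound exposure, 37 °C; detection: Alamar Blue fluorescence; measure: percent inhibition of biofilm viability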
# p47phox inh = p47phox (human) inhibition; inhibition, % at 24.7 µM; AID 1274; p47phox/p22phox peptide binding, fluorescence polarization, 2 h; 0.53% of 220,000 active; P14598;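 active = inhibition above about 30%, limit read from the data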;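 note: 0% = p47phox with labelled peptide and 100% = labelled peptide alone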
# Target sequence (P14598 whole entry, looked up): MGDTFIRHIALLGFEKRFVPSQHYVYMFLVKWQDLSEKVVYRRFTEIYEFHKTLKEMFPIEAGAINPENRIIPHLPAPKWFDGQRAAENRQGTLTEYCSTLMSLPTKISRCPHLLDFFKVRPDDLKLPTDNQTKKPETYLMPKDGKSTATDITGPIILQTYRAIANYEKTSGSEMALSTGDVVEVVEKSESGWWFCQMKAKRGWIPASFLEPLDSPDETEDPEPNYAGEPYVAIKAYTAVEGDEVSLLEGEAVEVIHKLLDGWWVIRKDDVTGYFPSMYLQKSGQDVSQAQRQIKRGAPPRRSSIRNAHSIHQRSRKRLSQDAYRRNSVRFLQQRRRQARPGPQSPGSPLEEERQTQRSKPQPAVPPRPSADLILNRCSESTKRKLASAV
# Arbovirus inh = arbovirus infection inhibition; AID 1251; inhibition, % at 10 µM; 0.37% of 200,000 active; arbovirus infection cell-based antiviral screen; in the data active = inhibition above about 30%
# RAM network inh = yeast RAM network inhibition. S. cerevisiae dse1pr::URA3 reporter, 5-FOA growth OD615, 2 d; analog-sensitive cbk1-as2 kinase mutant strain. inhibition, % at 50 µM. 1.8% of 190,000 active;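 active = inhibition above a set limit, 3 SD over mean compound inhibition, cut at about 8.4% in these data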;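 note: 0% = DMSO-only wells with no growth and 100% = 10 µM 1-NA-PP1 full growth; inhibition rescues growth on 5-FOA so higher OD means more RAM inhibition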
# WT yeast gro inh = growth inhibition of WT yeast, mitochondrial fusion screen | inhibition, % at 10 µM | 2.1% of 190,000 active | AID 1362 | mitochondrial fusion phenotypic screen, WT strain; in the data active = inhibition above about 58%; tested in S. cerevisiae
# RAM efflux-def = restores 5-FOA growth of efflux-deficient yeast; S. cerevisiae efflux-deficient reporter strain, 5-FOA growth OD615, 2 days; max inhibition, %; shares compounds with RAM network inh; 1,200 tested, under 10 active; call rule not given here;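 note: plate controls were vehicle for no effect and reference inhibitor for full effect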
# An asterisk follows results filed as active; / = not tested or not shown. An excerpt weighted towards active compounds, which were near 4.6% of everything screened.
SMILES,Hck Nef HTS,Biofilm kill mix,p47phox inh,Arbovirus inh,RAM network inh,WT yeast gro inh,RAM efflux-def
COCCN1C(=O)/C(=C/c2ccc(N3CCCC3)cc2C)SC1=S,4.0,-8.9,-260.7,-2.6,16.1*,33.7,3.9
CC(C)(C)n1nnnc1SCC(=O)Nc1nn(-c2ccccc2)nc1C(N)=O,20.9,12.1,-4.5,13.5,3.6,-5.2,/
O=C(c1ccccc1)N(Cc1cccnc1)C1(C(=O)Nc2ccccc2)CCCCC1,4.8,4.5,-5.5,-8.1,16.2*,-3.2,2.6
CCNC(=O)c1ccccc1CCc1ccccc1,5.0,15.3,0.3,-1.5,1.1,-3.6,/
O=C(CCc1nnc(Cc2ccc3c(c2)OCO3)o1)NC(c1ccccn1)C(F)(F)F (centres undefined),9.8,4.4,2.6,-8.0,0.7,-0.8,/
Cc1ccc(C(=O)c2ccccc2C(=O)OCC(=O)Nc2ccc(SC(F)F)cc2)cc1,3.6,15.0,-34.4,8.1,13.2*,36.6,1.6
Cc1nn(Cc2ccccc2)c(Cl)c1/C=C1\NC(=S)NC1=O,23.5,-4.2,-12.5,-14.7,2.3,-2.4,/
CCCCC1S/C(=N/N=C/c2ccc(OC)cc2)N(Cc2ccc(OC)cc2)C1=O (centres undefined),-0.5,/,-4.3,4.1,13.6*,5.0,6.4
CC(=O)c1ccc(OC(=O)c2ccc(-n3nc(C)cc3C)cc2)cc1,-6.0,2.8,-8.9,1.6,0.9,-3.5,/
O=[N+]([O-])c1ccc(N2CCN(CCOCCO)CC2)c([N+](=O)[O-])c1,18.1,24.2,-0.2,13.3,0.4,-27.2,/
CCN(CC)S(=O)(=O)c1ccc(OC)c(NS(=O)(=O)c2cccc(C(=O)O)c2)c1,-0.1,-5.6,-0.4,5.4,2.0,-1.1,/
Nc1ncnc(Sc2ccc(Cl)cc2)c1[N+](=O)[O-],3.8,4.1,-1.2,-9.0,2.7,-22.1,/
Cc1ccc[n+](CC2OCc3ccccc3CO2)c1,17.7,13.8,-2.5,5.0,1.3,3.0,/
COc1ccc(S(=O)(=O)NCCSCc2cccc(C)c2)cc1Br,-0.9,/,-7.2,-43.1,12.4*,64.9*,1.4
CCN(c1ccccc1)S(=O)(=O)c1ccc(Cl)c(C(=O)NCCc2ccc(OC)cc2)c1,3.8,13.5,-41.8,2.0,12.3*,8.3,2.6
COc1cccc(NC(=O)C2CC(=O)N(C)C(=Nc3cccc(F)c3)S2)c1 (centres undefined),3.1,/,-18.8,3.9,19.5*,-4.0,1.1
O=C(COC(=O)C1(c2ccccc2)CC1)N1CCN(c2ccc(F)cc2)CC1,1.2,/,-1.6,3.4,2.0,14.3,/
CSc1nnc(C)c(=O)n1COC(=O)/C=C/c1ccccc1,25.3,8.0,-13.7,6.0,1.4,0.5,/
O=C(C1CCCN(CCCc2ccccc2)C1)N1CCCCC1 (centres undefined),-1.4,1.1,13.8,-6.5,1.5,0.5,/
C=CC[n+]1c(-c2ccc(Cl)cc2Cl)csc1Nc1c(C)n(C)n(-c2ccccc2)c1=O,4.1,17.1,2.4,-11.5,-0.4,23.7,/
O=C(/C=C/c1cccc(Br)c1)N1CCN(c2cccc(C(F)(F)F)c2)CC1,5.9,3.7,-4.2,13.3,16.1*,67.0*,2.6
CNCC(C)COc1ccccc1OCc1ccccc1 (centres undefined),2.4,2.3,-4.2,-8.8,19.7*,-6.0,1.5
Cc1cccc(-n2c(C)cc(/C=N\NC(=O)c3ccco3)c2C)c1,8.5,11.6,-11.9,-2.8,1.0,1.7,/
O=C(/C=C/c1ccccc1)NC(N1CCOCC1)C(Cl)(Cl)Cl (centres undefined),-11.5,11.0,-10.1,-0.9,0.9,7.8,/
Cc1ccc(C(=O)c2cc3ccccc3o2)cc1C,-17.6,/,-15.6,-2.4,15.4*,-22.7,2.6
SMILES,Hck Nef HTS,Biofilm kill mix,p47phox inh,Arbovirus inh,RAM network inh,WT yeast gro inh,RAM efflux-def
COc1ccc(NS(=O)(=O)c2cccc(NC(=O)CCS(=O)(=O)c3ccccc3)c2)cc1,0.8,21.0,-19.2,2.3,1.0,-16.6,/
CCOC(=O)c1cnn(-c2ccccc2)c1-n1cccc1C(=O)C(=O)Nc1ccc(F)cc1,-0.5,/,-23.6,3.6,3.8,43.6,/
Cc1ccc(-c2ccc(C(=O)NCc3ccccc3)o2)c2ccccc12,2.0,6.4,-15.9,-0.4,12.5*,34.0,2.2
CN(C)C=NC(=O)/C(C#N)=C/c1ccccc1,27.6,10.1,-2.8,4.0,0.8,-1.5,/
Cc1nc(-c2c(-c3ccc(O)cc3O)noc2C(F)(F)F)cs1,7.4,/,-22.6,0.9,0.5,-1.3,/
COc1ccc(CCNC(=O)c2ccc(Cl)c(S(=O)(=O)N(C)c3ccccc3)c2)cc1,-0.3,9.0,-17.3,4.7,17.0*,11.1,2.9
Cc1ccc(S(=O)(=O)N2CCCOC2CNC(=O)C(=O)NCc2cccs2)cc1 (centres undefined),0.9,20.0,-11.5,-10.2,2.0,-1.9,/
O=C(CSc1nc2ccccc2c(=O)n1Cc1ccco1)NCc1ccccc1,1.1,/,/,/,/,/,/
Cc1ccc(O)c(-c2cc(-c3cccc(Br)c3)n[nH]2)c1,15.4,-0.1,-7.9,-34.7,11.6*,93.2,3.1
COc1ccc(-c2nc3ccccc3c(=O)n2CCOc2cccc(C)c2C)cc1,-1.2,13.9,8.7,15.1,15.9*,-1.1,4.8
CCN(CC)S(=O)(=O)c1cccc(C(=O)c2c(C)cc3ccccn23)c1,5.0,10.7,-12.3,5.3,14.5*,30.6,1.7
COc1ccc(CN2C(=O)C(=O)N(CC(N)=O)C2=O)cc1,6.5,20.7,4.6,-1.4,0.5,-14.3,/
Cc1ccc(N2N=C(c3ccc(F)cc3)CC2c2ccco2)cc1 (centres undefined),32.2,25.7,-14.0,10.9,12.1*,38.5,3.7
COc1ccc(Cn2c(SCC#N)nc3ccc(N4CCOCC4)cc3c2=O)cc1,-16.9,7.1,-11.8,17.2,5.6,-3.6,/
Cc1ccccc1NCC(=O)N/N=C\C=C\c1cccc([N+](=O)[O-])c1,3.6,18.0,-3.9,2.8,-0.5,17.8,/
COC(=O)c1nn(-c2ccccc2)c(Cl)c1/C=N/OCc1ccc(Cl)cc1Cl,-1.8,/,10.5,-14.1,16.8*,-3.3,4.1
CCN1CCN(c2nc(S(=O)(=O)c3ccc(C)cc3)c(Cl)s2)CC1,15.6,25.2,2.2,13.1,1.0,-10.3,/
COc1ccc(CC(=O)O/N=C(\N)Cc2cccc3ccccc23)cc1OC,2.8,10.0,-10.0,4.9,5.9,22.3,/
CCCCOn1c(C)c(C(=O)OCC)c2c3no[n+]([O-])c3ccc21,1.5,/,-7.6,10.6,12.1*,0.7,1.4
COc1ccc(NS(=O)(=O)c2ccc3oc(SCc4ccc(F)cc4)nc3c2)cc1,-0.3,13.3,-28.7,-19.8,13.3*,57.5,2.5
Cc1[nH]c2ccccc2c1/C=C/c1nc2ccccc2c(=O)n1-c1ccc([N+](=O)[O-])cc1,7.3,4.2,-16.1,-24.7,11.5*,5.8,4.3
Cc1ccc(C(=O)Nc2cccc(C(F)(F)F)c2)cc1Nc1ccccn1,24.3,12.5,-4.7,/,/,/,/
